From ChEMBL document CHEMBL1155126, “2-N-Methyl modifications and SAR studies of manzamine A” (Bioorg Med Chem, 2008)
pIC50: −log10 of the molar value. ≈ marks a conversion by molar mass, not a printed value. Calls of active or inactive are those of the source. The calls are words filed in the database; no cut-off is given here.

Legend:
Plasmodium falciparum [1] = test: Antimalarial activity after 72 hrs against chloroquine-resistant Plasmodium falciparum W2 as LDH activity; assay type: functional, organism-based; details: W2, 72 h
Summary of the method: (§1)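 D6 or W2 parasitised red cells (2% parasitemia, 2% hematocrit) in RPMI 1640 with 10% human serum and 60 µg/mL amikacin, added to serially diluted samples. Cultures were gassed with 90% N2/5% O2/5% CO2 and held 72 h at 37 °C. Parasite LDH was read with Malstat reagent plus NBT/PES, stopped with 5% acetic acid, at 650 nm.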

Hepatitis C virus [2] = test: Antiviral activity against HCV in Huh7 cells at 10 uM by replicon assay; assay type: functional, Hepacivirus hominis, Huh-7
Summary of the method: (§2)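 HCV replicon in Huh-7 cells. Compound tested at 10 µM in triplicate, added immediately after seeding. HCV RNA and rRNA measured as ΔCt values and reported as % inhibition of each.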

Cryptococcus neoformans [3] = test: Antimicrobial activity against Cryptococcus neoformans ATCC 90113; assay type: functional, organism-based
Summary of the method: (§3)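 Broth microdilution following modified CLSI methods; M. intracellulare by a modified Franzblau method. Samples serially diluted in 20% DMSO/saline and plated in duplicate. Inocula set by OD630 of suspensions in incubation broth. Growth read at 630 nm, or fluorescence 544ex/590em for M. intracellulare, before and after incubation. MIC is the lowest concentration with no detectable growth. MFC/MBC comes from subculturing clear wells onto agar.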

Hepatitis C virus [4] = test: Antiviral activity against HCV at 10 uM; assay type: functional, Hepacivirus hominis; summary of the method: as §2
[5] = tested on: Mycobacterium intracellulare; test: Antimicrobial activity against Mycobacterium intracellular ATCC 23068; assay type: functional, organism-based; summary of the method: as §3
Candida albicans [6] = test: Antimicrobial activity against Candida albicans ATCC 90028 at 89 uM; assay type: functional, organism-based
Plasmodium falciparum [7] = test: Antimalarial activity after 72 hrs against chloroquine-sensitive Plasmodium falciparum D6 as LDH activity; assay type: functional, organism-based; details: D6, 72 h; summary of the method: as §1
Escherichia coli = test: Antimicrobial activity against Escherichia coli ATCC 35218; assay type: functional, organism-based
Summary of the method: (§4)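 Modified CLSI broth microdilution; M. intracellulare by a modified Franzblau method. Samples were serially diluted in 20% DMSO/saline and tested in duplicate. Inocula were set by OD630 in broth. Growth was read before and after incubation at 630 nm, or by fluorescence 544ex/590em for A. fumigatus and M. intracellulare. MIC is the lowest concentration with no detectable growth; MFC/MBC is the lowest concentration giving no growth after 5 µL is subcultured to agar.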

Staphylococcus aureus [8] = test: Antimicrobial activity against methicillin-resistant Staphylococcus aureus ATCC 43300; assay type: functional, organism-based
Summary of the method: as §4, with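 “broth.” for “broth. Growth was read before and after incubation at 630 nm, or by fluorescence 544ex/590em for A. fumigatus and M. intracellulare.”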

Aspergillus fumigatus = test: Antimicrobial activity against Aspergillus fumigatus ATCC 90906; assay type: functional, organism-based; summary of the method: as §4
Vero [9] = test: Cytotoxicity against african green monkey Vero cells at 17 uM after 48 hrs by neutral red assay; assay type: cell-based; details: chlorocebus sabaeus
Summary of the method: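 Vero cells seeded at 25,000 cells/well and incubated 24 h. Samples added at a range of concentrations, top concentration 17 µM, then incubated a further 48 h. Viable cells measured by Neutral Red uptake. IC50 taken from dose-response curves; doxorubicin positive control.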

Cryptococcus neoformans [10] = test: Antimicrobial activity against Cryptococcus neoformans ATCC 90113 at 89 uM; assay type: functional, organism-based
[11] = Selectivity index, ratio of IC50 for african green monkey (Cercopithecus aethiops) Vero cells to IC50 for chloroquine-resistant Plasmodium falciparum W2; assay type: toxicity, cell-based; details: read-out: Ratio IC50
Summary of the method: (§5)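 Ratio of Vero IC50 (neutral red, 48 h exposure) to P. falciparum IC50 from the 72 h LDH assay on the matching strain (W2 or D6).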

[12] = Selectivity index, ratio of IC50 for african green monkey (Cercopithecus aethiops) Vero cells to IC50 for chloroquine-sensitive Plasmodium falciparum D6; assay type: toxicity, cell-based; details: read-out: Ratio IC50; summary of the method: as §5
Pseudomonas aeruginosa = test: Antimicrobial activity against Pseudomonas aeruginosa ATCC 27853; assay type: functional, organism-based; summary of the method: as §4
[13] = tested on: Mycobacterium intracellulare; test: Antimicrobial activity against Mycobacterium intracellular ATCC 23068 at 87 uM; assay type: functional, organism-based
Plasmodium falciparum [14] = test: Antimalarial activity after 72 hrs against chloroquine-sensitive Plasmodium falciparum D6 at 8 uM as LDH activity; assay type: functional, organism-based
Plasmodium falciparum [15] = test: Antimalarial activity after 72 hrs against chloroquine-resistant Plasmodium falciparum W2 at 8 uM as LDH activity; assay type: functional, organism-based
Staphylococcus aureus [16] = test: Antimicrobial activity against methicillin-resistant Staphylococcus aureus ATCC 43300 at 87 uM; assay type: functional, organism-based
Candida albicans [17] = test: Antimicrobial activity against Candida albicans ATCC 90028 at 87 uM; assay type: functional, organism-based
Staphylococcus aureus [18] = test: Antimicrobial activity against methicillin-resistant Staphylococcus aureus ATCC 43300 at 89 uM; assay type: functional, organism-based
[19] = tested on: Mycobacterium intracellulare; test: Antimicrobial activity against Mycobacterium intracellular ATCC 23068 at 89 uM; assay type: functional, organism-based
Cryptococcus neoformans [20] = test: Antimicrobial activity against Cryptococcus neoformans ATCC 90113
Candida albicans [21] = test: Antimicrobial activity against Candida albicans ATCC 90028; assay type: functional, organism-based; summary of the method: as §4
Staphylococcus aureus [22] = test: Antimicrobial activity against methicillin-resistant Staphylococcus aureus ATCC 43300 at 3.0 uM; assay type: functional, organism-based
Vero [23] = test: Cytotoxicity against african green monkey Vero cells after 48 hrs by neutral red assay; assay type: cell-based; details: Chlorocebus sabaeus
Summary of the method: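 Vero monkey kidney fibroblasts were seeded at 25,000 cells/well and grown 24 h. Samples at graded concentrations were then added for 48 h. Viable cells were counted by neutral red uptake, and IC50 was taken from dose-response curves, with doxorubicin as positive control.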

Staphylococcus aureus [24] = test: Antimicrobial activity against methicillin-resistant Staphylococcus aureus ATCC 43300 at 91 uM; assay type: functional, organism-based
Candida albicans [25] = test: Antimicrobial activity against Candida albicans ATCC 90028 at 91 uM; assay type: functional, organism-based

With `C[n+]1ccc2c([nH]c3ccccc32)c1C1=C[C@@]2(O)CC/C=C\CCCCN3CCC1[C@]1(C[C@@H]4/C=C\CCCCN4[C@H]12)C3.O=S(=O)([O-])C(F)(F)F` (some centres undefined) the pIC50 (Plasmodium falciparum [1]) was 6.00, the Activity (Hepatitis C virus [2]) was 100% and the pIC50 (Cryptococcus neoformans [3]) was 4.15. The Activity (Hepatitis C virus [4]) was 99.87%, the pIC50 [5] was 4.75 and the MBC [5] was 44.5 µM. The MIC [5] was 44.5 µM, the Activity (Candida albicans [6]) was “inactive” and the pIC50 (Plasmodium falciparum [7]) was 6.13. For the same molecule, the Activity (Escherichia coli) was “inactive”, the pIC50 (Staphylococcus aureus [8]) was 4.35 and the MBC (Staphylococcus aureus [8]) was 89 µM. The MIC (Staphylococcus aureus [8]) was 89 µM, the Activity (Aspergillus fumigatus) was “inactive” and the Activity (Vero [9]) was “Non-toxic”. For the same molecule, the Activity (Cryptococcus neoformans [10]) was “inactive”, the selectivity ratio [11] was greater than 17.5 and the selectivity ratio [12] was greater than 24. For the same molecule, the Activity (Pseudomonas aeruginosa) was “inactive”.

With `CO[C@]12C=C(c3c4[nH]c5ccccc5c4cc[n+]3C)C3CCN(CCCC/C=C\CC1)C[C@@]31C[C@@H]3/C=C\CCCCN3[C@H]12.O=S(=O)([O-])C(F)(F)F` (some centres undefined) the Activity [13] was “inactive”, the Activity (Plasmodium falciparum [14]) was “inactive” and the Activity (Plasmodium falciparum [15]) was “inactive”. The Activity (Staphylococcus aureus [16]) was “inactive”, the pIC50 (Cryptococcus neoformans [3]) was 4.28 and the MFC (Cryptococcus neoformans [3]) was 87 µM. The MIC (Cryptococcus neoformans [3]) was 87 µM, the Activity (Candida albicans [17]) was “inactive” and the Activity (Escherichia coli) was “inactive”. The Activity (Aspergillus fumigatus) was “inactive”, the Activity (Vero [9]) was “Non-toxic” and the Activity (Pseudomonas aeruginosa) was “inactive”.

In the case of `Cn1c2ccccc2c2ccnc(C3=C[C@@]4(O)CC/C=C\CCCCN5CCC3[C@]3(C[C@@H]6/C=C\CCCCN6[C@H]34)C5)c21` (some centres undefined) [9N-METHYLMANZAMINE A], the Activity (Plasmodium falciparum [14]) was “inactive”, the Activity (Plasmodium falciparum [15]) was “inactive” and the Activity (Candida albicans [6]) was “inactive”. The Activity (Staphylococcus aureus [18]) was “inactive”, the Activity (Escherichia coli) was “inactive” and the Activity (Aspergillus fumigatus) was “inactive”. For the same molecule, the Activity [19] was “inactive”, the Activity (Vero [9]) was “Non-toxic” and the Activity (Cryptococcus neoformans [10]) was “inactive”. The Activity (Pseudomonas aeruginosa) was “inactive”.

Molecule `C[C@@H]1[C@H](O)[C@@H](C)/C=C/C=C/C=C/C=C/C=C/C=C/C=C/[C@H](O[C@@H]2O[C@H](C)[C@@H](O)[C@H](N)[C@@H]2O)C[C@@H]2O[C@](O)(C[C@@H](O)C[C@@H](O)[C@H](O)CC[C@@H](O)C[C@@H](O)CC(=O)O[C@H]1C)C[C@H](O)[C@H]2C(=O)O` [AMPHOTERICIN B] has a pIC50 (Cryptococcus neoformans [20]) of 6.10, an MFC (Candida albicans [21]) of 1.35 µM (≈ 1.25 µg/mL) and an MFC (Cryptococcus neoformans [10]) of 1.35 µM (≈ 1.25 µg/mL). For the same molecule, the MIC (Cryptococcus neoformans [10]) was 1.35 µM (≈ 1.25 µg/mL).

With `C[C@@H]1CC[C@H]2[C@@H](C)C(=O)O[C@@H]3O[C@@]4(C)CC[C@@H]1[C@]32OO4` [ARTEMISININ] the pIC50 (Plasmodium falciparum [1]) was 8.35, the pIC50 (Plasmodium falciparum [7]) was 8.20 and the Activity (Vero [9]) was “Non-toxic”. For the same molecule, the selectivity ratio [11] was greater than 3700 and the selectivity ratio [12] was greater than 2700.

With `CCN(CC)CCCC(C)Nc1ccnc2cc(Cl)ccc12` (centres undefined) [CHLOROQUINE] the Activity (Vero [9]) was “Non-toxic”.

In the case of `O=C(O)c1cn(C2CC2)c2cc(N3CCNCC3)c(F)cc2c1=O` [CIPROFLOXACIN], the Activity (Staphylococcus aureus [22]) was “inactive”, the pIC50 [5] was 5.96 and the MBC [5] was 3 µM (≈ 0.994 µg/mL). The MIC [5] was 1.5 µM (≈ 0.497 µg/mL) and the MIC (Staphylococcus aureus [8]) was 1.5 µM (≈ 0.497 µg/mL).

`O[C@]12C=C(c3nccc4c3[nH]c3ccccc34)[C@@H]3CCN(CCCC/C=C\CC1)C[C@@]31C[C@@H]3/C=C\CCCCN3[C@H]12` [MANZAMINE A] showed a pIC50 (Plasmodium falciparum [1]) of 7.70, a pIC50 (Cryptococcus neoformans [3]) of 5.57 and an MFC (Cryptococcus neoformans [3]) of 23 µM (≈ 12.6 µg/mL). The MIC (Cryptococcus neoformans [3]) was 5.7 µM (≈ 3.13 µg/mL), the pIC50 [5] was 6.74 and the MBC [5] was 2.84 µM (≈ 1.56 µg/mL). It also gave an MIC [5] of 0.36 µM (≈ 0.198 µg/mL), a pIC50 (Vero [23]) of 6.30 and a pIC50 (Plasmodium falciparum [7]) of 7.77. For the same molecule, the Activity (Staphylococcus aureus [24]) was “inactive”, the Activity (Escherichia coli) was “inactive” and the pIC50 (Candida albicans [21]) was 4.79. For the same molecule, the Activity (Candida albicans [25]) was “inactive”, the pIC50 (Staphylococcus aureus [8]) was 6.74 and the Activity (Aspergillus fumigatus) was “inactive”. For the same molecule, the selectivity ratio [11] was 25.2, the selectivity ratio [12] was 29.4 and the Activity (Pseudomonas aeruginosa) was “inactive”.
